From the M2OR odorant receptor database

Key:
Conditions in all cases: stereoisomer not certain
O56A4 I247A = tested on: O56A4 I247A
In short: (§1)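 Assay methods differ from source to source, frequently being transient luciferase assays in mammalian cell lines. For each receptor–molecule pair, the label responsive (active) applies when the original authors judged the measured signal statistically different from baseline, and non-responsive (inactive) applies otherwise.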

O56A4 I247V = tested on: O56A4 I247V
In short: as §1

O56A4 = tested on: O56A4
In short: as §1

O56A5 V104L = tested on: O56A5 V104L
In short: as §1

O56B1 C106R L214F = tested on: O56B1 C106R L214F
In short: as §1

O56B1 L214F = tested on: O56B1 L214F
In short: as §1

O56B4 = tested on: O56B4
In short: as §1

O5AC2 = tested on: O5AC2
In short: as §1

O5AK2 M92I = tested on: O5AK2 M92I
In short: as §1

O5AN1 C142Y L289F = tested on: O5AN1 C142Y L289F
In short: as §1

Measured: odorant receptor agonist call

Sequence of O56A4 I247A (as listed by the source, stated change not applied): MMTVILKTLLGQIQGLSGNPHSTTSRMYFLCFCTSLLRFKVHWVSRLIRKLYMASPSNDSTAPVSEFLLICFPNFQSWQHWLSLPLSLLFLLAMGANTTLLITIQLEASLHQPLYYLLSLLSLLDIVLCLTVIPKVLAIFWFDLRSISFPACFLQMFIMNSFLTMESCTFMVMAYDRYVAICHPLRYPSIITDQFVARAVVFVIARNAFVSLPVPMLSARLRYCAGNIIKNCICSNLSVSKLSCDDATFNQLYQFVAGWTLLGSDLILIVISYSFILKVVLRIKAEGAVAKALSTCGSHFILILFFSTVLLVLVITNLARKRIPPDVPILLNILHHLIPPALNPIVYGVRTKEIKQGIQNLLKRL
Sequence of O56A5 V104L (as listed by the source, stated change not applied): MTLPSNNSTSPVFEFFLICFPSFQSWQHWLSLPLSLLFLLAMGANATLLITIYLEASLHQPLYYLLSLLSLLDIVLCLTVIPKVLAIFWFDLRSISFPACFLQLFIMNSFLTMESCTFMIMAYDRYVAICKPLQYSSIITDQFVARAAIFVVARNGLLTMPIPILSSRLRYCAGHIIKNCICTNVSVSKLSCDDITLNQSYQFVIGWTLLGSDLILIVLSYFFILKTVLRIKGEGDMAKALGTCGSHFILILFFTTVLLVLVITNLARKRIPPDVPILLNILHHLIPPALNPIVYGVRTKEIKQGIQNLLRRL
Sequence of O5AK2 M92I (as listed by the source, stated change not applied): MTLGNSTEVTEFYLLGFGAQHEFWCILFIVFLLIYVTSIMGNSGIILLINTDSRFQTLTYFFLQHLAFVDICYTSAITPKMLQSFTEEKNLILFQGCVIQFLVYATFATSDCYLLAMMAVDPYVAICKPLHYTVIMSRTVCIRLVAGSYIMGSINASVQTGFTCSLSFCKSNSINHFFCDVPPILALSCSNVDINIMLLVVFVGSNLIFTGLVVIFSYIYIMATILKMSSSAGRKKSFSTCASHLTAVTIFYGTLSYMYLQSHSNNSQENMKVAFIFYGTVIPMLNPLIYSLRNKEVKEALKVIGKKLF
Sequence of O5AC2 (as listed by the source): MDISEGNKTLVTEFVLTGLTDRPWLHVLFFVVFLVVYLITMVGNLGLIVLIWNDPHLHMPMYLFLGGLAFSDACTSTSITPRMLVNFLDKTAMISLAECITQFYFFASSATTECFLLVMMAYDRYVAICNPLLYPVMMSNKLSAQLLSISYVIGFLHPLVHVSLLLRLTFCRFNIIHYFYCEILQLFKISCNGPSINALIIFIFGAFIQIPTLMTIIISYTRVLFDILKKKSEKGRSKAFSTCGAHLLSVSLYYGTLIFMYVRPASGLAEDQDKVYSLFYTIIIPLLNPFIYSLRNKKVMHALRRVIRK
Sequence of O56A4 I247V (as listed by the source, stated change not applied): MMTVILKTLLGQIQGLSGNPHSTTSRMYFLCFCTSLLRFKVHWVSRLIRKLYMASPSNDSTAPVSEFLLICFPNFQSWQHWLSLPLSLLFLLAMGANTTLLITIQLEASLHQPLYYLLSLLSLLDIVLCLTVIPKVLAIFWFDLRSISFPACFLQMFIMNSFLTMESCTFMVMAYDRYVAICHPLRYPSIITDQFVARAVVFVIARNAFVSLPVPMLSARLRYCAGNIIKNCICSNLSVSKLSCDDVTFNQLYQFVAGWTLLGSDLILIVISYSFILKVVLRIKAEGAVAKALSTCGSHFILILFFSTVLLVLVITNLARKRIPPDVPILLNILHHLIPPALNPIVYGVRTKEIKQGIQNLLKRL
Sequence of O56B1 L214F (as listed by the source, stated change not applied): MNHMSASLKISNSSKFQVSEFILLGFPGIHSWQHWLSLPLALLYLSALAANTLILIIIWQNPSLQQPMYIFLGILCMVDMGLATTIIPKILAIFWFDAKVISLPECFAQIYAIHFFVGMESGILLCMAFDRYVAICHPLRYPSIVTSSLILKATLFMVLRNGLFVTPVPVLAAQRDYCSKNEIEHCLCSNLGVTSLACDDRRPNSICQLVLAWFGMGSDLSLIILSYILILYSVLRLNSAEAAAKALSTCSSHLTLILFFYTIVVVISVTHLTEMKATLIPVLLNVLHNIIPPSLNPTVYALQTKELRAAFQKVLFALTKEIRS
Sequence of O56A4 (as listed by the source): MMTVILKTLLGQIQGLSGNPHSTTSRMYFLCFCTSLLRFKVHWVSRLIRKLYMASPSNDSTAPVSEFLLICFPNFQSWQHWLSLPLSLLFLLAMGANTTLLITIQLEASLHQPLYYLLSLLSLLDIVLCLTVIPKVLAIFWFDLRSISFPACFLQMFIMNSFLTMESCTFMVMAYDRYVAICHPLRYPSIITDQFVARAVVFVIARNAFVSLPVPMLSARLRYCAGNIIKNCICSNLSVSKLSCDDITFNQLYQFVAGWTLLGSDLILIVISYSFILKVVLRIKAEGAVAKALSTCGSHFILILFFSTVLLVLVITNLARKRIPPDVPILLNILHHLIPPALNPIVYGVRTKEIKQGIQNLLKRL
Sequence of O56B4 (as listed by the source): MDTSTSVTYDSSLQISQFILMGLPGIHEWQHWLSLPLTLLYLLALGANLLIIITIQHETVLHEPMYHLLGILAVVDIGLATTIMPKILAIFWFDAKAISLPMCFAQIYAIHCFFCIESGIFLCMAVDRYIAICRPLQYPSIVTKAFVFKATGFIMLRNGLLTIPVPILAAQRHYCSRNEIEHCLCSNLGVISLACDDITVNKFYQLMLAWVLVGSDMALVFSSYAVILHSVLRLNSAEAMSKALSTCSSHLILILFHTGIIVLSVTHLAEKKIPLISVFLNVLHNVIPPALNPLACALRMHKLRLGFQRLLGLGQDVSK

C=CCOC(=O)Cc1ccccc1
inactive: all assays above
